Compound activity: PubChem BioAssay, Sanford-Burnham Center for Chemical Genomics
In the library only some 2.5% were active in any assay of this set; here they are far more common.
SENP1 inh = inhibitors of human SENP1 SUMO protease catalytic domain. Q9P0U3. recombinant SENP1 catalytic domain, CyPet-SUMO1-YPet FRET cleavage. inhibition, % at 10 µM. 360,000 tested, 0.21% active. AID 624204;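 active = inhibition at least 30% at 10 µM, raw YFP signal under a set limit, fluorescence ratio 0.5 to 1.5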;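 note: 0% = enzyme with DMSO and 100% = no enzyme wells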
Target sequence (Q9P0U3 419-644 limits assumed): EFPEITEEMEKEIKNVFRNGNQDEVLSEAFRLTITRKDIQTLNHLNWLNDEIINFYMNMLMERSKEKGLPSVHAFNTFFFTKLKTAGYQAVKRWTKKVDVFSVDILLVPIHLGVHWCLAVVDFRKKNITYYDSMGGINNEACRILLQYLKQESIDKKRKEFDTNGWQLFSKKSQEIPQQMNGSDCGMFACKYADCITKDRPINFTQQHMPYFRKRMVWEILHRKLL
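system = hSENP1 catalytic domain, recombinant | reagent = SFCypet-SUMO1-SFYpet substrate at 25 nM | doses = one dose per compound, 10 µM, 0.5% DMSO | incubation = enzyme reaction for 50 min at room temperature, dark | measured by = FRET, CFP and YFP emission | controls = no-enzyme low, enzyme-DMSO high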
SENP6 block = SENP6 protease inhibition; AID 2599; Recombinant SENP6 catalytic domain, aminoluciferin luminescence; 330,000 tested, 1.8% active; Q9GZR1; inhibition, % at 10 µM;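 active = inhibition above about 50% at the single tested dose, limit read from the data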;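 note: plate controls were DMSO wells with enzyme for no effect and DMSO wells lacking enzyme for full effect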
SENP7 inh = inhibitors of human SENP7 protease. Q9BQF6. recombinant SENP7, Z-RLRGG-aminoluciferin luminescence, 40 min. inhibition, % at 5 µM. 330,000 tested, 1.5% active;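 active = inhibition above about 50% at the single test dose, limit read from the data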;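 note: plate controls were DMSO with enzyme for no effect and no enzyme buffer wells for full effect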
Target sequence (Q9BQF6 706-1050 limits assumed): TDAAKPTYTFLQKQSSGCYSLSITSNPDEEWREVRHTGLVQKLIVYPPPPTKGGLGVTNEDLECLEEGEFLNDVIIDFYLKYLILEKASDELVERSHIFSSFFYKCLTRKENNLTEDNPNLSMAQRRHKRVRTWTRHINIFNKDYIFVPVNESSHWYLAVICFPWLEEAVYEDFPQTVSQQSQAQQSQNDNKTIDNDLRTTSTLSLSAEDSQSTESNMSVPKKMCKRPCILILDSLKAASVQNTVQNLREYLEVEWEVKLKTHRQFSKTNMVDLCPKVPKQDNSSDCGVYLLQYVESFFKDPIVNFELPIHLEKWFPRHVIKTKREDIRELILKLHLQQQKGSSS
SENP8 block-1 = inhibitors of human SENP8 protease. AID 602440. inhibition, % at 20 µM. Q96LD8. 360,000 tested, 0.64% active. recombinant SENP8, Nedd8 substrate fluorescence; in the data active = inhibition mostly above about 40%, no sharp cut-off; inactive = mostly below about 27%
SENP8 block-2 = inhibitors of human SENP8 protease; 330,000 tested, 1.2% active; Q96LD8; inhibition, % at 10 µM; AID 2540; purified SENP8, Z-RLRGG-aminoluciferin cleavage, luminescence; in the data active = inhibition above about 50%
SENP8 confirm = human SENP8 inhibition, confirmed; Recombinant SENP8, Z-RLRGG-aminoluciferin luminescence, 60 min; inhibition, % at 12.5 µM; 6,200 tested, 40% active; shares compounds with SENP7 inh;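 active = mean inhibition across replicates above about 50%, limit read from the data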
SENP6 conf = human SENP6 inhibition, confirmed | shares compounds with SENP7 inh | recombinant SENP6, Z-RLRGG-aminoluciferin luminescence | inhibition, % at 12.5 µM | 6,200 tested, 58% active | AID 488915
SENP7 confirm = confirmation of human SENP7 protease inhibitors; shares compounds with SENP7 inh; recombinant SENP7, Z-RLRGG-aminoluciferin luminescence, 40 min; inhibition, % at 12.5 µM; 6,200 tested, 69% active
Casp3 SENP sel = caspase-3 inhibition (SENP selectivity assay); shares compounds with SENP7 inh; purified caspase-3, Z-DEVD-aminoluciferin luminescence, 60 min; inhibition, % at 12.5 µM; 6,200 tested, 60% active; AID 488918;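 active = mean inhibition above about 50%, limit read from the data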;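 note: plate controls were enzyme with DMSO for no effect and wells without caspase-3 for full effect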
Luc interf = counter-screen for SENP inhibitors: luminescence interference | 6,200 tested, 39% active | inhibition, % at 12.5 µM | shares compounds with SENP7 inh | Pre-incubated SENP8/Z-RLRGG-aminoluciferin, luciferase luminescence interference;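 active = mean inhibition above about 50% when retested at one dose, limit read from the data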;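 note: plate controls were DMSO wells with completed reaction for no effect and substrate without enzyme for full effect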
Starred values were filed as active, the others as inactive.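 Rule for the calls, unless noted: active = mean inhibition above about 50% in the one-dose retest (limit read from the data); inactive = the rest.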

Screening CCOC(=O)c1ccc(N2CCOCC2)c(NC(=O)c2ccc3c(c2)OCO3)c1 returned SENP1 inh 0, SENP6 block -11, SENP7 inh -7, SENP8 block-1 7 and SENP8 block-2 -1.
`O=c1ccc(-c2ccc([N+](=O)[O-])cc2)nn1-c1ccccc1` gave SENP1 inh -4, SENP6 block -12, SENP7 inh 1, SENP8 block-1 11 and SENP8 block-2 3.
Oc1nc(Nc2ccccc2)sc1/C=C1\C=Nc2ccccc21 was read as SENP1 inh -142, SENP6 block 64*, SENP7 inh 51*, SENP8 block-1 -33, SENP8 block-2 34, SENP8 confirm 13, SENP6 conf 34, SENP7 confirm 55*, Casp3 SENP sel 15 and Luc interf 5.
For Cc1ccc(C(=O)Nc2ccc3c(c2)OCCO3)o1 the results were SENP1 inh 2, SENP6 block 54*, SENP7 inh 7, SENP8 block-1 8, SENP8 block-2 30, SENP8 confirm 52*, SENP6 conf 44, SENP7 confirm 80*, Casp3 SENP sel 82* and Luc interf 62*.
Screening O=C(Nc1nnc(S(=O)(=O)N2CCCCC2)s1)c1cccc(Br)c1 returned SENP1 inh 0, SENP6 block 30, SENP7 inh -2, SENP8 block-1 -141 and SENP8 block-2 26.
CN1CCN(C(=O)c2cccc(-c3cc(O)c4ncccc4c3)c2)CC1 was read as SENP1 inh 1, SENP6 block -5, SENP7 inh -4, SENP8 block-1 10 and SENP8 block-2 6.
CSc1ccc(CNC(=O)C2(C)CCN2C(C)C)cc1 (stereo not drawn) was read as SENP1 inh 0 and SENP8 block-1 11.
CCn1cc(CNC(=O)CCc2nnc(CCC3CCCCC3)o2)cn1 was read as SENP1 inh 0, SENP6 block -12, SENP7 inh -6, SENP8 block-1 11 and SENP8 block-2 -18.
O=C1c2ccccc2C(=O)c2c(Nc3ccc(CCO)cc3)ccc(O)c21 was read as SENP1 inh 3, SENP6 block -2, SENP7 inh -1, SENP8 block-1 24 and SENP8 block-2 8.
Screening Cc1cc(C)c(NS(=O)(=O)c2ccccc2)c(C)c1NS(=O)(=O)c1ccccc1 returned SENP1 inh 2 and SENP8 block-1 8.
For O=C(O)c1ccc(N/N=C/c2ccc(C(F)(F)F)cc2)cc1 the results were SENP1 inh -8, SENP6 block 101*, SENP7 inh 98*, SENP8 block-1 -76, SENP8 block-2 96*, SENP8 confirm 99*, SENP6 conf 99*, SENP7 confirm 102*, Casp3 SENP sel 94* and Luc interf 98*.
Screening O=C1c2ccccc2-c2cccnc21 returned SENP1 inh 0, SENP6 block 2, SENP7 inh -4, SENP8 block-1 14 and SENP8 block-2 -3.
COC(=O)c1ccc(COc2ccc(Cl)cc2)o1 was read as SENP1 inh 2, SENP6 block 19, SENP7 inh -1, SENP8 block-1 14 and SENP8 block-2 32.
For O=C(Nc1ccccc1)c1ccc2ccccc2n1 the results were SENP1 inh -1, SENP6 block 73*, SENP7 inh 73*, SENP8 block-1 5, SENP8 block-2 65*, SENP8 confirm 37, SENP6 conf 70*, SENP7 confirm 89*, Casp3 SENP sel 65* and Luc interf 24.
For O=C(Nc1ccc2c(c1)OCCO2)c1ccco1 the results were SENP1 inh 2, SENP6 block 35, SENP7 inh 54*, SENP8 block-1 7, SENP8 block-2 15, SENP8 confirm 38, SENP6 conf 36, SENP7 confirm 75*, Casp3 SENP sel 80* and Luc interf 53*.
`Cc1cccc(C)c1NC(=O)c1cn(-c2ccccc2)nc1-c1ccccc1` gave SENP1 inh 1, SENP6 block -2, SENP7 inh 1, SENP8 block-1 17 and SENP8 block-2 -3.
`Cc1ccc2c(c1)N=C(c1ccc(Cl)cc1)CO2` gave SENP1 inh 3, SENP6 block 96*, SENP7 inh 98*, SENP8 block-1 -270, SENP8 block-2 95*, SENP8 confirm 83*, SENP6 conf 82*, SENP7 confirm 85*, Casp3 SENP sel 80* and Luc interf 57*.
`COc1ccc2oc(=N)c(C(=O)Nc3ccccc3Cl)cc2c1` gave SENP1 inh -106, SENP6 block 12, SENP7 inh 61*, SENP8 block-1 -256, SENP8 block-2 -13, SENP8 confirm 2, SENP6 conf 7, SENP7 confirm 9, Casp3 SENP sel 37 and Luc interf 10.
Screening CCc1cc(C(=O)N=Nc2c(O)[nH]c3ccc([N+](=O)[O-])cc23)c2ccccc2n1 returned SENP1 inh 5, SENP6 block 0, SENP7 inh 4, SENP8 block-1 19 and SENP8 block-2 2.
Screening COc1ccc(N2CC(C(=O)N[C@@H](C)C(=O)NCc3ccccc3OC)CC2=O)cc1 (stereo partly drawn) returned SENP1 inh 0, SENP6 block 11, SENP7 inh -4, SENP8 block-1 6 and SENP8 block-2 5.
For CN(C)c1ccc(/C=c2\sc3n(c2=O)CCCN=3)cc1 the results were SENP1 inh -18, SENP6 block 87*, SENP7 inh 68*, SENP8 block-1 -14, SENP8 block-2 74*, SENP8 confirm 87*, SENP6 conf 84*, SENP7 confirm 95*, Casp3 SENP sel 85* and Luc interf 76*.
`CCCS(=O)(=O)NC(=O)C1(C)CCCN(C(=O)c2ccc(F)cc2Cl)C1` (stereo not drawn) gave SENP1 inh -1 and SENP8 block-1 10.
`N#Cc1cnn2ccc(-c3ccc4c(c3)CCC4)nc12` gave SENP1 inh -8, SENP6 block -17, SENP7 inh -10, SENP8 block-1 -420 and SENP8 block-2 -14.
